The list is not random: actives were taken first. Their share in the collection is about 3.7%.
KCNQ1 act: potentiators or activators of KCNQ1 channel, primary screen, cell-based, thallium flux, high-throughput. hit rate 0.35% among 310,000. Potassium voltage-gated channel subfamily KQT member 1 (Homo sapiens), P51787. CHO-K1 KCNQ1, thallium flux FluxOR fluorescence; hits give high values. B-score at 10 µM;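 active = fluorescence ratio B-score, a plate-corrected score, at least three library SD, with initial intensity B-score within 5 SD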
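Assay system: stable KCNQ1 CHO-K1 line; medium: assay buffer, equal DMSO in all wells; timing: 90 min dye loading and 20 min compound exposure, both at room temperature; technique: kinetic FluxOR thallium fluorescence, 10-s 1-Hz baseline, 110-s post-stimulus read; read-out basis: B score of baseline-normalized fluorescence ratio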
KCNK9 inh: KCNK9 potassium channel inhibitors, primary screen, HEK293 cells, thallium flux; Potassium channel subfamily K member 9 (Homo sapiens), Q9NPC2; FluxOR thallium flux fluorescence; hits give low values; B-score at 10 µM; hit rate 1.2% among 310,000;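 active = ratio B-score over 3 SD below the library mean, with starting fluorescence within 5 SD of its mean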;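 also: negative B-score means less thallium flux so channel inhibition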
KCNK3 inh: human KCNK3 channel inhibitors, primary screen, CHO cells, FluxOR thallium flux, B-score; Potassium channel subfamily K member 3 (Homo sapiens), O14649; FluxOR fluorescence; hits give low values; B-score at 10 µM; hit rate 0.84% among 340,000; AID 602410, 2012;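 active = B-score under library mean minus 4 SD, starting fluorescence ratio at most library mean plus 5 SD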;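 also: more negative B-score means stronger inhibition of thallium flux through KCNK3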
Target sequence (O14649 whole entry, looked up): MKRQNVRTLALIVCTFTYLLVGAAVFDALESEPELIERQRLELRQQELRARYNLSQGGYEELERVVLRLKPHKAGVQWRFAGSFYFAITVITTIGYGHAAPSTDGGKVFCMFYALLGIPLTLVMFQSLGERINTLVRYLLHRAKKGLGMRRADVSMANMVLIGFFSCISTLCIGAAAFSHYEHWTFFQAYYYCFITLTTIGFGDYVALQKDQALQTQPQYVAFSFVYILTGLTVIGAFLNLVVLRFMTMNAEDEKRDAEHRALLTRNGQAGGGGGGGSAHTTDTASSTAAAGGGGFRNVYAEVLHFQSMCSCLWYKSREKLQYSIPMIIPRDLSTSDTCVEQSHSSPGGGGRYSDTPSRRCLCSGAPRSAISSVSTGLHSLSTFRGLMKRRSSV
hERG protect: hERG rescue from dofetilide block, primary screen, cell-based, CHO-hERG, FluxOR thallium flux, dofetilide IC70. activation (rescue from dofetilide block), less the hit threshold, % at 10 µM. AID 1511, 2009. Voltage-gated inwardly rectifying potassium channel KCNH2 (Homo sapiens), Q12809. hit rate 0.51% among 310,000. dofetilide IC70 present;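 active = activation above the mean of controls blocked by dofetilide plus 5 SD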;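 also: thallium influx through hERG after potassium depolarization seen as dye fluorescence rise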
Kir21 inh: inhibitors of mouse Kir2.1 inward-rectifier potassium channel; Inward rectifier potassium channel 2 (Mus musculus), P35561; HEK293-Kir2.1, FluxOR thallium flux fluorescence; hits give low values; B-score at 10 µM; hit rate 0.85% among 310,000; AID 1672, 2009;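 active = fluorescence ratio B-score at or below minus 3 SD of library scores, with starting-brightness B-score within 2 SD, cut at about -4.2 in these data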;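 also: channel flux triggered by added potassium and thallium sulfate stimulus; B-score of peak minus minimum fluorescence over baseline after thallium stimulus; more negative B-score means stronger Kir2.1 block with less thallium influx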
KCNQ1 block: inhibitors of human KCNQ1 channel, primary screen, cell-based, thallium flux, high-throughput. AID 2642, 2010. Potassium voltage-gated channel subfamily KQT member 1 (Homo sapiens), P51787. B-score at 10 µM. CHO-K1 KCNQ1, FluxOR thallium flux fluorescence; hits give high values. hit rate 1.3% among 310,000;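 active = compounds whose thallium flux B-score, printed positive for inhibition, exceeds three library SD while starting fluorescence stays within three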;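 also: channel opened by potassium depolarization with thallium stimulus after 20 min compound exposure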
KCNK9 block conf: KCNK9 potassium channel inhibitors, confirmation, HEK293 cells, thallium flux, duplicate | FluxOR thallium flux fluorescence | shares compounds with KCNK9 inh | hit rate 43% among 4,900 | AID 492992, 2010 | inhibition, % at 10 µM;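 active = thallium signal inhibited by more than 5 SD of the compound-free buffer control wells, on both duplicate plates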
Kir21 sel: mouse Kir2.1 channel inhibition, confirmation, selectivity assay for KCNK9 modulator project, cell-based, HEK293, thallium flux; shares compounds with KCNK9 inh; Kir2.1 cells, FluxOR thallium flux fluorescence; inhibition, % at 10 µM; hit rate 4% among 4,900; AID 492993, 2010;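 active = thallium signal drop more than 5 SD beyond the mean of the no-compound control wells, seen in both duplicate plates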;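 also: signal is fluorescence rise after thallium addition divided by baseline fluorescence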
HEK293 Tl ctr: thallium flux in non-induced HEK293 cells, confirmation, counter-screen for KCNK9 inhibitor project, cell-based, second counter screen, non-induced KCNK9-HEK293; shares compounds with KCNK9 inh; FluxOR thallium flux; inhibition, % at 10 µM; hit rate 40% among 4,900; AID 492997, 2010;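 active = thallium signal drop beyond 5 SD of the untreated control mean, on both duplicate plates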
Of the large screens only hits and unclear results are named; the others gave an inactive call (follow-up assays come after a bar, where shown).

Cc1cc(/C=N/NC(=O)c2c(Br)cnn2C)c(C)n1-c1cccc(Br)c1	KCNK9 inh -12 | KCNK9 block conf 54% | Kir21 sel inactive | HEK293 Tl ctr 29%
CCOc1ccc(N(CC(=O)NC2CCCCC2)C(=O)CCC(=O)Nc2nc(C)cs2)cc1	none
COC(=O)C(CCSC)NS(=O)(=O)c1ccc(Cl)cc1 (stereo not drawn)	none
Cn1c(-c2ccc(C=O)s2)nc2c3ccccc3c3ccccc3c21	KCNK9 inh -10.3, KCNQ1 block 7 | KCNK9 block conf 33.0% | Kir21 sel inactive | HEK293 Tl ctr 72.0%
O=C(c1ccc(Cl)c(S(=O)(=O)N2CCCCC2)c1)N1CCN(Cc2ccccc2)CC1	none | KCNK9 block conf inactive | Kir21 sel inactive | HEK293 Tl ctr inactive
COc1ccccc1C/C(N)=N/OC(=O)COc1cccc2ccccc12	none | KCNK9 block conf inactive | Kir21 sel inactive | HEK293 Tl ctr inactive
CC1=NN(c2ccccc2)C(=O)/C1=C\c1c(C)[nH]n(-c2ccccc2)c1=O	none
O=C(Nc1ccc(-c2cn3c(n2)SCC3)cc1)c1ccc2c(c1)OCO2	none
COc1ccccc1CC(=O)Nc1nc(-c2ccc(F)c(F)c2)cs1	KCNK9 inh -17 | KCNK9 block conf inactive | Kir21 sel inactive | HEK293 Tl ctr 39%
O=[N+]([O-])c1cccc(-c2nc3ccccc3s/c2=N/O)c1	KCNK9 inh -8.8 | KCNK9 block conf 30% | Kir21 sel inactive | HEK293 Tl ctr 38%
Cc1cc(C)n(CCC(=O)N2c3ccccc3CC2C)n1 (stereo not drawn)	none
Cc1onc(-c2ccccc2Cl)c1C(=O)NC(=S)NCc1cccnc1	none | KCNK9 block conf inactive | Kir21 sel inactive | HEK293 Tl ctr inactive
O=S(=O)(c1cccc(S(=O)(=O)N2CCCC2)c1)c1cccc(S(=O)(=O)N2CCCC2)c1	KCNK9 inh -9.2 | KCNK9 block conf 54% | Kir21 sel inactive | HEK293 Tl ctr inactive
Cc1cccc(CSCCNC(=O)c2ccc(N(C)S(=O)(=O)c3ccccc3)cc2)c1	KCNQ1 block 7 | KCNK9 block conf inactive | Kir21 sel inactive | HEK293 Tl ctr inactive
CCc1nc2c(s1)CCc1onc(-c3ccc(Cl)cc3)c1-2	KCNK9 inh -12.9 | KCNK9 block conf 69.5% | Kir21 sel inactive | HEK293 Tl ctr 37.5%
Brc1cccc(CNCc2cccs2)c1	none
CSc1nc(C)c(Cc2ccccc2)c(=O)[nH]1	none
CCCc1nc(SCC(=O)N2CCCc3ccccc32)c2c(=O)n(C)c(=O)n(C)c2n1	none | KCNK9 block conf inactive | Kir21 sel inactive | HEK293 Tl ctr inactive
NC(=O)c1ccc(S(=O)(=O)N2CCSCC2)cc1	none
Cc1cc(C)c(NC(=O)CN(C)CC(=O)N(C)CC(=O)Nc2c(Cl)cccc2Cl)c(C)c1	none (no result: KCNQ1 act, KCNK9 inh, hERG protect, Kir21 inh, KCNQ1 block)
Cc1nn(-c2ccccc2)c(N)c1N=Nc1ccccc1	KCNK9 inh -11 | KCNK9 block conf 29% | Kir21 sel inactive | HEK293 Tl ctr 28%
